From ChEMBL document CHEMBL4000230, “Design, synthesis and biological evaluation of regioisomers of 666-15 as inhibitors of CREB-mediated gene transcription” (Bioorg Med Chem Lett, 2017)

Key:
[1] = Inhibition of forskolin-stimulated CREB (unknown origin)-mediated gene transcription in HEK293T cells preincubated for 30 mins followed by forskolin-stimulation measured after 6 hrs by luciferase reporter gene assay; format: cell-based; details: Homo sapiens, HEK-293T
How it was run: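 HEK 293T cells transfected with a renilla luciferase reporter driven by three tandem CRE copies. Treated with increasing compound concentrations (50 nM to 50 μM) for 30 min, then forskolin (10 μM) for 6 h, then luciferase measured. Luciferase normalized to lysate protein concentration. IC50 by non-linear regression of dose-response curves.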

[2] = system: MDA-MB-231; assay: Cytotoxicity against human MDA-MB-231 cells assessed as growth inhibition after 72 hrs by MTT assay; format: functional; details: MDA-MB-231, 72 h
How it was run: (§1)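 Growth inhibition read by MTT after 72 h incubation of the indicated cells with drug; GI50 taken from this assay.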

[3] = system: MDA-MB-468; assay: Cytotoxicity against human MDA-MB-468 cells assessed as growth inhibition after 72 hrs by MTT assay; format: functional; details: MDA-MB-468, 72 h; how it was run: as §1

SMILES	IC50 [1]	GI50 [2]	GI50 [3]
NCCCOc1ccc2ccccc2c1C(=O)NCCOc1cc2ccccc2cc1C(=O)Nc1ccc(Cl)cc1O	18.9 µM	4.31 µM	1.7 µM
NCCCOc1cc(C(=O)NCCOc2cc3ccccc3cc2C(=O)Nc2ccc(Cl)cc2O)cc2ccccc12	17.2 µM	2.68 µM	0.55 µM
NCCCOc1cc(C(=O)NCCOc2cc3ccccc3cc2C(=O)Nc2ccc(Cl)cc2O)c2ccccc2c1	19 µM	3.82 µM	1.65 µM
NCCCOc1c(C(=O)NCCOc2cc3ccccc3cc2C(=O)Nc2ccc(Cl)cc2O)ccc2ccccc12	24 µM	3.12 µM	1.93 µM
